Published values of several laboratories.
Compare with care: the assays were run in different laboratories.
Read-out: enzyme activity
Mode: inhibitor
MAOB: Amine oxidase [flavin-containing] B (MAOB, Homo sapiens, UniProt P27338)

CCCCNNC(=O)c1ccc(Br)cc1 has an IC50 of greater than 100 µM (Histone deacetylase 9 (HDAC9, Homo sapiens, UniProt Q9UKV0); fluorescence).
For C#CCN(C)c1nc(NCCCCC2CCN(Cc3ccccc3)CC2)c(C#N)c(-c2ccccc2)c1C#N, the IC50 was greater than 100 µM (MAOB; fluorescence; with preincubation).
With CC(C)(C)c1ccc(NC(=O)c2ncn(CC(=O)NCc3ccc4c(c3)OCO4)n2)cc1 the IC50 was greater than 250 µM (Histone-lysine N-methyltransferase SUV39H2 (SUV39H2, Homo sapiens, UniProt Q9H5I1)).
O=c1c2ccccc2[se]n1-c1ccccc1 has an IC50 of greater than 200 µM (ung (Escherichia coli, UniProt P12295)).
CSCC[C@@H]1NC(=O)[C@H](Cc2c[nH]c3ccccc23)NC(=O)[C@H](CCCCN)NC(=O)[C@@H](NC(=O)[C@H](C)N)CSSC[C@@H](C(=O)NCC(=O)NCC(=O)NCC(N)=O)NC(=O)[C@H](Cc2ccc(O)cc2)NC(=O)CNC(=O)[C@H](CCC(=O)O)NC(=O)[C@H](CCC(=O)O)NC1=O gave an IC50 of roughly 520 µM (Lysine-specific demethylase 4C (KDM4C, Homo sapiens, UniProt Q9H3R0); TR-FRET).
For COc1ccc(/C=C/C(=O)N2CCN(Cc3ccccc3)CC2)cc1OC, the IC50 was 1.9 µM (MAOB; fluorescence).
The IC50 of COc1cccc(CO)c1 is reported as greater than 10 µM (MAOB; fluorescence).
C#CCNc1nc(NCCCCC2CCN(Cc3ccccc3)CC2)c(C#N)cc1C#N gave an IC50 of greater than 50 µM (MAOB; fluorescence; with preincubation).
COc1ccc2c(c1)[nH]c1c(C)nccc12 has an IC50 of 37.5 µM (MAOB).
For C#CCNc1nc(NCCCC2CCN(Cc3ccccc3)CC2)c(C#N)cc1C#N, the IC50 was greater than 100 µM (MAOB; fluorescence; with preincubation).
For O=[N+]([O-])c1cc(Cl)c(O)c(Cl)c1, the IC50 was 0.7 µM (Sulfotransferase 1A1 (SULT1A1, Homo sapiens, UniProt P50225, R213H)).
The IC50 of COc1cc(C(=O)N2CC[C@@H](O)[C@@H](N)C2)cc2nc(-c3cc4ccccc4n3CC3CC3)n(C)c12 is reported as 15.8 µM (MAOB).
